CHOP UPR activ: apoptotic UPR (CHOP) activation. CHO-CHOP luciferase reporter, luminescence; percent of tunicamycin response over DMSO baseline. activation, % at 10 µM. 0.34% of 330,000 active. AID 449763;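 active = at 10 µM dose, activation of 40% or more, normalized to positive control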
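Test system: CHO-CHOP cells, stable luciferase reporter of PERK-eIF2a-CHOP signalling | Quantity: 500 CHO-CHOP cells per well | Buffer or medium: F12 plus 10% serum | Compound dosing: 10 µM single point, 0.5% DMSO | Schedule: 6 h compound treatment, 37 °C | Signal: Luciferase luminescence | Control set: Tunicamycin high control, DMSO low control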
UBC13 polyUb: blocks human UBC13 polyubiquitin chain formation; 0.47% of 330,000 active; P61088; inhibition, % at 20 µM; TR-FRET; in the data active = inhibition above about 45%, passing the limit was not always enough; inconclusive = no clear call, values can overlap the other calls
Target sequence (P61088 whole entry, looked up): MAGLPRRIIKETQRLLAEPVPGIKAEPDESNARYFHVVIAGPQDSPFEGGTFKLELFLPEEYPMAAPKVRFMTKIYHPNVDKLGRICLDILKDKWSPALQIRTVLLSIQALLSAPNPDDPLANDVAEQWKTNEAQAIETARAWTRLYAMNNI
Mdm2 MdmX PPI: inhibitors of human Mdm2/MdmX interaction; O15151+Q00987; SaOS-2 split-luciferase Mdm2/MdmX complementation, luminescence; inhibition, % at 8 µM; 3% of 330,000 active;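 active = inhibition of at least 50% at 8 µM in the primary screen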
XBP1 UPR activ: activators of adaptive arm of unfolded protein response (XBP1). CHO-XBP1 luciferase reporter, IRE1-XBP1 UPR activation, luminescence; percent of tunicamycin response, DMSO as zero. activation, % at 20 µM. 0.33% of 330,000 active. AID 463104;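 active = versus positive control, 20 µM dose yields 30% or more activation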
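Test system: CHO-XBP1 luciferase reporter cells | Buffer or medium: Serum-containing F12 medium, 10% FBS | Schedule: 6 h compound exposure at 37 °C, 5% CO2 | Detection: Steady-Glo luciferase glow luminescence, 10 min after reagent addition | Read-out basis: Activation, % of tunicamycin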
Apaf1 inhib: blocks human Apaf-1 apoptosome activity; 0.71% of 330,000 active; AID 489030; inhibition, % at 20 µM; reconstituted apoptosome caspase-3 activity, DEVD-Rh110 fluorescence; active = inhibition of at least 40% at 20 µM
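Medium: Hepes buffer, pH 7.5 / System: biochemical Apaf-1 apoptosome reconstitution / Measured by: Rh110 fluorescence, excitation 480 nm, emission 540 nm / Times: compound with Apaf-1, dATP, procaspase-3 30 min, then 50 min reaction, room temperature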
Mdm2-MdmX conf: confirmation of human Mdm2/MdmX interaction inhibitors | inhibition, % at 8 µM | 55% of 10,000 active | shares compounds with Mdm2 MdmX PPI | Mdm2-MdmX binding, luminescent assay; in the data active = inhibition above about 40%
Full FLuc ctr: counter-screen for Mdm2/MdmX inhibitors: full-length luciferase; shares compounds with Mdm2 MdmX PPI; SaOS-2 full-length luciferase counterscreen, luminescence; inhibition, % at 8 µM; 77% of 6,200 active; AID 504607;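 active = mean inhibition at 8 µM reaching about 37%, which flags the compound as non-specific, limit read from the data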;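 note: p53-null SaOS-2 cells with luciferase driven by a doxycycline-inducible promoter; compound on cells about two nights before reading with doxycycline added after day one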
Of the large screens only hits and unclear results are named; the others gave an inactive call (follow-up assays come after a bar, where shown). Sampled rows, rich in hits. Any-hit rate of the full collection: about 4.1%.

CCCN1C(=O)C(=O)c2cc(C)ccc21	Mdm2 MdmX PPI 60 | Mdm2-MdmX conf inactive
CN(C1=C(N2CCCCC2)C(=O)c2ccccc2C1=O)c1ccccc1	none
COc1ccc(C)cc1NC(=O)c1ccccc1NS(=O)(=O)c1ccc(Cl)s1	Mdm2 MdmX PPI 89 | Mdm2-MdmX conf 79 | Full FLuc ctr inactive
COc1ccc(Cn2cccc(NC(=O)Nc3cccc(C#N)c3)c2=O)cc1	Mdm2 MdmX PPI 66.8 | Mdm2-MdmX conf inactive
Cc1cc(=O)oc2cc(OCC(=O)N/N=C/c3ccccc3O)ccc12	none
CC1(C)CC1C(=O)Nc1ccc([N+](=O)[O-])cc1Br (configuration not stated)	none
COc1ccc(/C(N)=N/OC(=O)N2CCOCC2)cc1	Mdm2 MdmX PPI 62 | Mdm2-MdmX conf inactive
CN(C)S(=O)(=O)N1CCCC(C(=O)c2ccc(-c3ccccc3)cc2)C1 (configuration not stated)	none
CCCCN(C)CCNC(=O)C1CCN(S(=O)(=O)c2cccc3nsnc23)CC1	none
Cc1nc2ccccc2c(=O)n1/N=C/c1ccc(O)cc1O	none
O=C(NCc1cccs1)C1CCN(S(=O)(=O)c2ccccc2F)CC1	none
COc1ccccc1N(C)S(=O)(=O)c1ccc(C(=O)OCC(=O)c2c[nH]c3ccccc23)cc1	none
Cc1cc(-c2n[nH]c(=S)n2Cc2ccco2)nn1C	none
Cc1ccc2c(c1)C(=O)C(=O)N2c1ccc(Cl)cc1	none
NS(=O)(=O)c1ccc(CCNC(=O)c2coc3ccccc3c2=O)cc1	none
Cc1cccc(NC(=O)c2nc[nH]c2C(=O)N[C@@H](Cc2ccccc2)C(=O)OC(C)(C)C)c1	Mdm2 MdmX PPI 63.7 | Mdm2-MdmX conf inactive
Cc1ccc(NC(=O)CCC(=O)N/N=C/c2ccccc2O)cc1	none
COc1ccccc1C1CCCN1Cc1nc(-c2ccc(C)s2)oc1C (configuration not stated)	Mdm2 MdmX PPI 75 | Mdm2-MdmX conf 66 | Full FLuc ctr 52
CCOC(=O)c1ccc(-c2ccc3oc(-c4ccsc4)cc(=O)c3c2)cc1F	none
C[C@H]1CN([C@@H](C)CO)C(=O)c2cccc(NC(=O)C3CC3)c2O[C@H]1CN(C)S(=O)(=O)c1ccccc1	none
NC(=O)c1c(NC(=O)c2ccc([N+](=O)[O-])o2)sc2c1CCCC2	none
O=C(NCC1CCCO1)c1cccc(S(=O)(=O)N(Cc2ccccc2)c2ccccc2)c1 (configuration not stated)	none
N#C/C(=N\Nc1ccc(Cl)cc1)C(N)=S	Mdm2 MdmX PPI 64 | Mdm2-MdmX conf 64 | Full FLuc ctr 44
Cc1nc2cc(C(F)(F)F)ccc2n1C1CCN(CC(=O)NC(C)(C)C)CC1	none
Cc1cc(NC(=O)c2cccs2)n(-c2nc3ccccc3[nH]2)n1	none
CC(Oc1ccc(F)cc1)C(=O)Nc1ccc2ccccc2c1 (configuration not stated)	Mdm2 MdmX PPI 53 | Mdm2-MdmX conf inactive
CCC(=O)Nc1ccc(/C(C)=N/NC(=O)c2c(Br)c(C)nn2C)cc1	none
COc1ccc([C@]2(C(C)C)ON(c3ccccc3C(F)(F)F)C2=O)cc1	Mdm2 MdmX PPI 82 | Mdm2-MdmX conf 41 | Full FLuc ctr 51
CCN1CCc2c(sc(NC(=O)c3cc4ccccc4cc3OC)c2C(N)=O)C1	Mdm2 MdmX PPI 100.4, Apaf1 inhib 65.4 | Mdm2-MdmX conf inactive
COc1cc(-c2ccc3oc(-c4ccsc4)cc(=O)c3c2)cc(OC)c1OC	Mdm2 MdmX PPI 73 | Mdm2-MdmX conf inactive
Cc1cc(S(=O)(=O)c2ccc([N+](=O)[O-])cn2)ccc1Br	Mdm2 MdmX PPI 99 | Mdm2-MdmX conf 99 | Full FLuc ctr 39
O=C(CSc1nnc(-c2cccnc2)o1)Nc1cccc(Cl)c1	none
COc1ccccc1NC(=O)CSc1nccc(-c2ccco2)n1	none
COc1ccc(-c2cc(C)no2)cc1S(=O)(=O)Nc1ccccc1	Mdm2 MdmX PPI 55 | Mdm2-MdmX conf 67 | Full FLuc ctr 63
